sdo1 growth – restores growth of sdo1-depleted yeast; 140,000 tested, 0.21% active; z-score at 10 µM; AID 817; S. cerevisiae sdo1-depleted JHY4D growth rescue, OD600 30 h; hits give high values; pdr5 snq2 efflux-pump mutant strain;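 active = z-score above 3 at both the 24 hr and the 30 hr optical density reads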
RAM network inh – yeast RAM network inhibition. S. cerevisiae dse1pr::URA3 reporter, 5-FOA growth OD615, 2 d; analog-sensitive cbk1-as2 kinase mutant strain. inhibition, % at 50 µM. 190,000 tested, 1.8% active;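 active = inhibition above a set limit, 3 SD over mean compound inhibition, cut at about 8.4% in these data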;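 note: inhibition rescues growth on 5-FOA so higher OD means more RAM inhibition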
Yeast lifespan up – yeast lifespan extension. S. cerevisiae growth with nicotinamide, OD615; deaD strain in restrictive glucose medium. inhibition of the nicotinamide effect, % at 10 µM. 130,000 tested, 0.68% active;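 active = inhibition above a set limit, placed 3 SD over the median of all compounds, cut at about 26% in these data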
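Test system: DeaD-strain S. cerevisiae / Buffer or medium: restrictive glucose medium / Also added: nicotinamide 1.5 mM / Doses: one concentration, 10 µM, DMSO 0.25% / Schedule: 48 h at 30 °C / Signal: OD615 measurement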
BB579 growth dn – reduces growth of yeast BB579 in restrictive medium; S. cerevisiae BB579 growth, OD615, 48 h; inhibition, % at 10 µM; 140,000 tested, 0.51% active;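 active = inhibition above a set limit, 3 SD over the mean compound inhibition, cut at about 44% in these data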
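test system = yeast BB579 (DeaD) | buffer or medium = restrictive CSMM-D medium | doses = single compound dose of 10 µM, 0.25% DMSO final | times = 4 h preincubation and 48 h exposure at 30 °C | technique = culture absorbance at 615 nm | benchmarks = amphotericin B 10 µg/mL, positive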
Each line names hits and unclear results; the compound was inactive in the other large screens. Compounds with a hit are over-represented: about 2.7% of the library has one in this group of screens.

COc1ccc(CN2CCn3nc(C(=O)NC4CC4)cc3C2=O)cc1	none (no result: sdo1 growth, Yeast lifespan up, BB579 growth dn)
CCc1c(C)c(C#N)c2nc3ccccc3n2c1NCCN(C)C	none
O=C(OCn1ncc(Cl)c(Cl)c1=O)c1ccccc1Cl	BB579 growth dn 66
O=C(Nc1ccc(Cl)cc1)Nc1cc(S(=O)(=O)N2CCOCC2)ccc1N1CCCC1	RAM network inh 9.3
CCNc1oc(-c2cccc3ccccc23)nc1C#N	none
COc1ccccc1NS(=O)(=O)c1cc([N+](=O)[O-])ccc1N/N=C/c1c(C)[nH]c2ccccc12	RAM network inh 10.8
Cc1cccc(-c2noc(CN(C(C)C)S(=O)(=O)c3ccc(F)cc3)n2)c1	RAM network inh 8.5
Cc1nn(-c2ccccc2)c(C)c1NC(=O)Cc1cccs1	none
CCOC(=O)c1c(-c2cccs2)csc1N	none (no result: sdo1 growth, Yeast lifespan up, BB579 growth dn)
COc1ccc(-n2cc(-c3ccc(Br)cc3)[nH]c2=S)cc1	RAM network inh 9.6 (no result: sdo1 growth, Yeast lifespan up, BB579 growth dn)
Cc1cc(SCC(=O)c2cccs2)nc2c(C)cccc12	RAM network inh 8.9
COc1cc(OC)c(S(=O)(=O)NC(C)C)cc1S(=O)(=O)NC(C)C	none (no result: sdo1 growth, Yeast lifespan up, BB579 growth dn)
Cc1cc(NC(=O)CSc2nc(C3CCCCC3)nc3ccccc23)no1	none
CCCC(=O)Nc1ccccc1Sc1ncnc2scc(-c3ccccc3)c12	Yeast lifespan up 44
COCCOC(=O)/C(=C/c1ccc(OC(=O)c2ccccc2)cc1)C(C)=O	Yeast lifespan up 39
Cc1cc(-c2n[nH]c(=S)n2/N=C/c2cc([N+](=O)[O-])ccc2Cl)n[nH]1	BB579 growth dn 96
CCc1cc(=O)oc2cc(C)c(CN3CCCC(C)C3)c(O)c12 (stereo not given)	Yeast lifespan up 30
Cc1nc(NC(=O)c2cc3c(C)nn(-c4ccccc4)c3s2)sc1C(=O)Nc1ccccc1	none
Cc1ccc(Cl)cc1N1CCN(C(=O)C2(S(=O)(=O)c3ccc(Cl)cc3)CC2)CC1	none
O=C(CSc1cccc2cccnc12)OCC(=O)c1ccc(Br)cc1	RAM network inh 9.6
O=C(O)C(c1ccccc1)C(c1ccccc1)c1ccccc1 (stereo not given)	none (no result: sdo1 growth, Yeast lifespan up, BB579 growth dn)
CN(C)c1ccc(/C=C/C=C2/SC(=S)N(c3ccccc3)C2=O)cc1	RAM network inh 11
Cc1ccc(-c2csc(NC(=O)CSc3nc4ccccc4[nH]3)n2)cc1	RAM network inh 9.8
Cc1nonc1NC(=O)CSc1nc(C2CCCCC2)nc2ccccc12	Yeast lifespan up 61
O=c1cc(-c2ccncc2)oc2ccccc12	BB579 growth dn 46
CC(C)(C)c1ccc(OCC(=O)NNC(=S)NC(=O)c2ccccc2[N+](=O)[O-])c(Br)c1	Yeast lifespan up 31
C/C(CCc1ccc2c(c1)OCO2)=N\N=C(/N)SC1CC(=O)N(c2ccc(Cl)cc2)C1=O (stereo not given)	none
CCNc1ccc(C(=O)OC(C(=O)NC(N)=O)C(C)C)cc1[N+](=O)[O-] (stereo not given)	none (no result: sdo1 growth, Yeast lifespan up, BB579 growth dn)
COC(=O)c1ccc(Oc2ccc(C(C)(C)C)cc2)c([N+](=O)[O-])c1	RAM network inh 8.4
CCOC(=O)N1CCN(CC(=O)N2CCC(C(N)=O)CC2)CC1	none (no result: sdo1 growth, Yeast lifespan up, BB579 growth dn)
O=S(=O)(c1ccc(F)cc1)N(CCO)CC(O)Cn1c2ccccc2c2ccccc21 (stereo not given)	RAM network inh 8.7
CC(C)n1nc(C(=O)Oc2cc(Cl)ccc2Cl)c2ccccc2c1=O	none
Cc1ccc(C(=O)/C=C/c2c[nH]c3ccccc23)cc1	none
COc1ccc(OC)c(NC(=O)C(=S)NC2CCCCC2)c1	RAM network inh 8.7 (no result: sdo1 growth, Yeast lifespan up, BB579 growth dn)
Cc1[nH]n(-c2nc(-c3ccc(Cl)cc3)cs2)c(=O)c1N=Nc1ccc(O)cc1	RAM network inh 9.8 (no result: sdo1 growth, Yeast lifespan up, BB579 growth dn)
CC(CCc1ccccc1)NC(=O)c1nnc(Cc2ccc(Cl)cc2)o1 (stereo not given)	RAM network inh 8.7
CCN(CC)CCOc1ncnc2c1oc1ccccc12	none
COC(=O)CSC1=NS(=O)(=O)c2ccccc21	none
COCCCNC(=O)c1c(N)n(/N=C/c2ccccn2)c2nc3ccccc3nc12	none
Cc1c(NS(=O)(=O)c2cccc(C(=O)OCC(=O)N(C)C3CCCCC3)c2)c(=O)n(-c2ccccc2)n1C	none (no result: sdo1 growth, Yeast lifespan up, BB579 growth dn)
COc1ccc(C(=O)CSc2nnc(CN3CCCCC3)n2-c2ccc(Cl)cc2)cc1OC	none
Cc1cc(C(=O)CSc2ccc(F)cc2)cc(C)c1OC(=S)N(C)C	RAM network inh 8.8
CCCCc1oc2ccccc2c1C(=O)c1cc(I)c(OCCN(CC)CC)c(I)c1	BB579 growth dn 99.0 (no result: RAM network inh)
CC(C)OC(=O)c1c(NC(=O)CCC(=O)O)sc2c1CCCCC2	RAM network inh 8.5
Cc1cccc(N2CCC(N=CN(C)C)=N2)c1	none (no result: sdo1 growth, Yeast lifespan up, BB579 growth dn)
N#CCCn1cc(C(=O)Nc2ccc(C(=O)O)cc2)c(-c2cccs2)n1	none (no result: sdo1 growth, Yeast lifespan up, BB579 growth dn)
COc1ccc(/C=C2/C(=O)ON=C2c2ccccc2)cc1OC	Yeast lifespan up 27, BB579 growth dn 61
CC1(C)CC(=O)C2=C(C1)OC1=C(C(=O)CC(C)(C)C1)C2(C)C	none
N=C1S/C(=C\c2ccc(-c3cccc(Cl)c3)o2)C(=O)N1c1nccs1	none
O=C(O)C1C(c2ccccc2)C(C(=O)OCCCO)C1c1ccccc1 (stereo not given)	none
CN(C)CC(C(=O)c1ccccc1)c1ccccc1 (stereo not given)	Yeast lifespan up 101
Cc1ccccc1NC(=O)C(NC1CCCCC1)C(C)C (stereo not given)	none (no result: sdo1 growth, Yeast lifespan up, BB579 growth dn)
CC1=C(C)/C(=N\OS(=O)(=O)c2ccccc2)C=CC1=O	BB579 growth dn 99.9
COc1ccc(CCNC(=O)C(=O)NCc2ccccn2)cc1	none (no result: sdo1 growth, Yeast lifespan up, BB579 growth dn)
Cn1c(=NC(=O)c2ccc(S(=O)(=O)N3CCCc4ccccc43)cc2)sc2cc(S(C)(=O)=O)ccc21	RAM network inh 10
CCCCCCCC(=O)N/N=C(/C)c1c(O)cc(C)oc1=O	Yeast lifespan up 40
O=c1cc(-c2ccccc2Cl)oc2ccc([N+](=O)[O-])c(O)c12	Yeast lifespan up 64
CNS(=O)(=O)c1ccc(NC(=O)c2ccccn2)cc1	none
Cc1c(NC(=O)C(=O)/C=C(/O)c2ccccc2)c(=O)n(-c2ccccc2)n1C	Yeast lifespan up 67
COc1ccccc1-c1cc(SC)c(C#N)c(=O)o1	RAM network inh 9.3, Yeast lifespan up 26
N#CC(c1ccccc1)c1ccc(C(=O)c2ccc(F)cc2)cc1 (stereo not given)	none
CCOc1ccc(C(=O)C(CN2CCOCC2)c2ccccc2)cc1 (stereo not given)	Yeast lifespan up 49
Oc1cccc(/C=N/NC(=S)Nc2cccnc2)c1O	BB579 growth dn 53.0
COc1cccc(OCCn2cccc2/C=C2/C(=N)N3OC(C)=CC3=NC2=O)c1	RAM network inh 11 (no result: sdo1 growth, Yeast lifespan up, BB579 growth dn)
c1ccc(CN2CCN(CCCNc3ccc4nnc(-c5ccccc5)n4n3)CC2)cc1	none
CCOC(=O)c1c(OCCO)nn(-c2ccccc2)c1N	none (no result: sdo1 growth, Yeast lifespan up, BB579 growth dn)
CCc1nc2ccccc2c(=O)n1NC(=O)c1c(O)c2cccc3c2n(c1=O)CCC3	BB579 growth dn 83
COCCCNC(=O)C1CCCN(S(C)(=O)=O)C1 (stereo not given)	none
CC1=CC(C)[C@H](/C=N/n2c(=O)[nH]c3c([nH]c4ccc(C)cc43)c2=O)C(C)C1 (stereo not given in full)	none (no result: sdo1 growth, Yeast lifespan up, BB579 growth dn)
COCCNC(=O)C(c1ccc(F)cc1)N(C(=O)CCC(=O)Nc1nccs1)c1cccc(C)c1 (stereo not given)	RAM network inh 9.6 (no result: sdo1 growth, Yeast lifespan up, BB579 growth dn)
